Source: PubChem (Johns Hopkins Ion Channel Center)
TRPC6 inh: mouse TRPC6 channel inhibition; HEK293-TRPC6, membrane potential dye, ACh-evoked depolarization; active compounds read low; B-score at 10 µM; 310,000 tested, 1.1% active;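 active = B-score under library mean minus 3 SD, initial fluorescence not abnormally high, positive integrated signal ratio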;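 also: B-score derived from integrated fluorescence ratio over the kinetic read; more negative B-score means stronger inhibition of depolarization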
TRPC4 act: TRPC4 (mouse) channel activation. Q9QUQ5. HEK293 TRPC4beta/mu-opioid, Fluo4 calcium fluorescence; active compounds read high. B-score at 10 µM. 310,000 tested, 0.49% active;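 active = B-score above 5 SD of library B-scores, and initial fluorescence ratio not above library mean plus 5 SD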;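 also: positive B-score marks a calcium rise read as TRPC4 activation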
Target sequence (Q9QUQ5 whole entry, looked up): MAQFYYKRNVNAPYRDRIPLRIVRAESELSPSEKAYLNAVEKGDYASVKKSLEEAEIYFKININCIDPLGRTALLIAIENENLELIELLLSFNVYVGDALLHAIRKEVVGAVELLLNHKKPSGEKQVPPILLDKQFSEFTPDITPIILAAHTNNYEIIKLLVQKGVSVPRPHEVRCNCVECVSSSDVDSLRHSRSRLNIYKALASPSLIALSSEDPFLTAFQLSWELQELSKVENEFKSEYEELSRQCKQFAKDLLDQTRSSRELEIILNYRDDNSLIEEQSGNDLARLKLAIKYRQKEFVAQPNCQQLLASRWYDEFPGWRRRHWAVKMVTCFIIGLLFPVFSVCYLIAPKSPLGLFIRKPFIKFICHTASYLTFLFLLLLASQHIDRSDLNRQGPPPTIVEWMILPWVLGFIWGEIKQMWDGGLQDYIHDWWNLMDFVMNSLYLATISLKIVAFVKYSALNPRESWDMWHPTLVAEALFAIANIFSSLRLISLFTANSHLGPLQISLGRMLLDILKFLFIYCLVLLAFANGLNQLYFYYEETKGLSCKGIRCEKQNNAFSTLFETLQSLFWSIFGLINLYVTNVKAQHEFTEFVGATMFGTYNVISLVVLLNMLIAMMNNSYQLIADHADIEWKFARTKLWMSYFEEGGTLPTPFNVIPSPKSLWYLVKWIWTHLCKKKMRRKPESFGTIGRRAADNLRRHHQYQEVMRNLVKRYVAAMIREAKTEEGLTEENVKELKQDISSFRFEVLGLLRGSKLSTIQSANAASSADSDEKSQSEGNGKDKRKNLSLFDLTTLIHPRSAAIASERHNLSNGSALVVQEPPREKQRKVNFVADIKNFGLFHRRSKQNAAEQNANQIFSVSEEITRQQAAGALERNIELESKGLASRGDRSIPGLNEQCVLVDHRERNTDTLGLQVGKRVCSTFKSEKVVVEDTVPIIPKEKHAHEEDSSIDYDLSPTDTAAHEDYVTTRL
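Assay system: HEK293 stable line with TRPC4beta plus mu-opioid receptor. Times: dye 45 min RT, read 110 s. Measured by: kinetic Fluo4 calcium fluorescence. Measure: B score of integrated ratio. Controls: assay buffer as low control, maximal DAMGO as high control.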
TRPC6 activator: activates the mouse TRPC6 cation channel | HEK293-TRPC6 membrane potential dye fluorescence; active compounds read high | B-score at 10 µM | 310,000 tested, 0.13% active;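 active = B-score of the integrated fluorescence ratio above library mean plus 3 SD, and starting fluorescence ratio within library mean plus 5 SD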;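 also: higher score means more depolarization so channel activation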
TRPC4 inh: TRPC4 (mouse) channel inhibition; B-score at 10 µM; 300,000 tested, 0.39% active; HEK293 TRPC4beta/mu-opioid, DAMGO-evoked Fluo4 calcium flux; active compounds read low;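 active = B-score over 3 SD under the library average, no early fluorescence shift, positive overall ratio signal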
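System: stable TRPC4beta/mu-opioid receptor HEK293 cells; Dosing: single-point compound dosing; Measured by: Fluo4 Ca2+ flux fluorescence; Read-out basis: per-well B score of integrated baseline-normalized Fluo4 ratio.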
TRPC4 potent: allosterically enhances the mouse TRPC4 cation channel | Q9QUQ5 | HEK293 TRPC4beta/mu-opioid, DAMGO EC20, Fluo-4 Ca2+ flux; active compounds read high | B-score at 10 µM | 310,000 tested, 0.42% active | AID 2227;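 active = B-score of calcium response area above 5 SD of library B-scores, with initial fluorescence ratio within 5 SD of library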;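 also: B-score of integrated fluorescence ratio over time as area under calcium response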
TRPC4 sel inh 2: second check of whether TRPC6 inhibitors also affect mouse TRPC4 | shares compounds with TRPC6 inh | HEK293 TRPC4/MOR, membrane potential dye fluorescence; channel activated by saturating DAMGO dose | inhibition, % at 10 µM | 920 tested, 42% active | AID 2776;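 active = compounds whose fluorescence signal differed from control wells by over 3 SD, either direction, in both duplicate plates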
TRPC4 spec: mouse TRPC4 off-target activity of TRPC6 inhibitors | 920 tested, 61% active | HEK293 TRPC4/mu-opioid, membrane potential fluorescence | shares compounds with TRPC6 inh | activity change, negative = inhibition, % at 10 µM;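 active = rise or fall in signal beyond 3 SD of buffer-only wells in both replicate plates, either sign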;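 also: integrated kinetic ratio of fluorescence range over baseline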
HEK293 MPD ctr 2-1: parental HEK293 nonspecific activity of TRPC6 inhibitors, second screen | shares compounds with TRPC6 inh | parental HEK293 membrane potential dye fluorescence; maximal acetylcholine challenge after compound addition | signal change vs control, % at 10 µM | 920 tested, 31% active | AID 2779;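 active = membrane potential signal moving either way by over 3 SD of the maximum-effect control, in both duplicate plates, meaning non-specific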
HEK293 MPD ctr-1: checks TRPC6 inhibitor effects in parental HEK293 cells; shares compounds with TRPC6 inh; parental HEK293 membrane potential dye fluorescence; membrane potential signal change, % at 10 µM; 920 tested, 60% active;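 active = membrane potential signal shifting up or down by more than 3 SD of buffer-only wells, on both duplicate plates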
HEK293 MPD ctr-2: checks TRPC6 modulator effects in parental HEK293 cells; membrane potential dye fluorescence; shares compounds with TRPC6 inh; membrane potential signal change, % at 10 µM; 2,400 tested, 51% active;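 active = membrane potential signal moves up or down beyond 5 SD from buffer-only wells, on both duplicate plates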
HEK293 MPD ctr 2-2: second check of TRPC6 modulator effects in parental HEK293 cells | shares compounds with TRPC6 inh | membrane potential dye fluorescence; after compound, maximal acetylcholine stimulation | inhibition, % at 10 µM | 2,400 tested, 14% active | AID 488926;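 active = membrane potential signal drops by more than 5 SD from the mean control signal, in both duplicate plates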;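 also: plate controls were acetylcholine ECmax control wells for no effect and buffer only wells for full effect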
TRPC4 ctr mod: selectivity of TRPC6 modulators against mouse TRPC4; 2,400 tested, 69% active; HEK293 TRPC4/mu-opioid, membrane potential fluorescence; percent change from control (negative = decrease, positive = increase), % at 10 µM; shares compounds with TRPC6 inh;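 active = membrane potential signal moved up or down beyond 5 SD of buffer control wells, in both duplicate plates, actives on both sides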;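 also: plate controls were assay buffer wells for no effect and DAMGO maximal-effect wells for full effect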
TRPC4/MOR inh 2: mouse TRPC4 off-target activity of TRPC6 modulators, second screen. shares compounds with TRPC6 inh. HEK293 TRPC4/mu-opioid, membrane potential dye fluorescence; stimulated with maximal-effect DAMGO. inhibition, % at 10 µM. 2,400 tested, 55% active;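 active = drop in membrane potential signal beyond 5 SD of the control wells in both duplicate plates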;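 also: TRPC4 counter screen for TRPC6 hits run under conditions tuned for TRPC6 not TRPC4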
TRPC6 inh conf: confirmation of mouse TRPC6 inhibitors. shares compounds with TRPC6 inh. HEK293-TRPC6, membrane potential dye, ACh-evoked depolarization. inhibition, % at 10 µM. 3,300 tested, 43% active. AID 488960;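 active = fluorescence ratio falls more than 5 SD below the full-stimulation control mean, in both duplicate runs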;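 also: integrated fluorescence ratio of peak minus minimum over baseline after agonist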
TRPC6 act confirm: confirmation of mouse TRPC6 activators. activation, % at 10 µM. AID 488961. shares compounds with TRPC6 inh. 2,800 tested, 11% active. HEK293-TRPC6 membrane potential dye fluorescence, FDSS;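 active = ratio signal rise beyond 5 SD above unstimulated control wells' mean, seen in both duplicate runs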;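 also: plate controls were buffer EC0 wells for no effect and acetylcholine ECmax response for full effect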
* marks the source's active call; other numbers are inactive results; i = inactive; x = no result shown. This is a sample that favours compounds with a hit; in the whole collection about 2.3% have one here.

SMILES	TRPC6 inh	TRPC4 act	TRPC6 activator	TRPC4 inh	TRPC4 potent	HEK293 MPD ctr-2	HEK293 MPD ctr 2-2	TRPC4 ctr mod	TRPC4/MOR inh 2	TRPC6 inh conf	TRPC6 act confirm	others
Cc1ccccc1Nc1c(-c2ccncc2)nc2ccc(Cl)cn12	-5.78*	i	i	i	i	i	i	-15.5%*	70.0%*	i	i
Nc1nc[nH]c(=O)c1N=Cc1ccccc1	i	i	i	i	i	x	x	x	x	x	x
O=C(Cn1cccc1C(=O)c1ccccc1)NCc1ccccc1Cl	-5.11*	i	i	i	i	i	i	i	i	i	i
O=C(Nc1ccccc1)c1c2c(nc3ccccc13)CCCC2	i	i	i	i	i	x	x	x	x	x	x
COc1ccc(-c2cc(C(=O)Nc3cccc(O)c3)no2)cc1	i	i	i	i	i	x	x	x	x	x	x
CCOc1ccc2[nH]c(=O)c(CN(Cc3cccs3)Cc3nnnn3C(C)(C)CC)cc2c1	i	i	i	i	i	x	x	x	x	x	x
Cc1[nH]c2c(C)cccc2c1CCNS(=O)(=O)c1cccc([N+](=O)[O-])c1	-8.69*	i	i	i	i	-100.5%*	i	-26.0%*	31.5%*	i	i
CC(=O)c1cccc(Nc2cc(C)nc3ccc(C)cc23)c1	-6.6*	i	i	i	i	x	x	x	x	i	i	TRPC4 sel inh 2=66.5%*;TRPC4 spec=-22.1%*;HEK293 MPD ctr 2-1=14.5%*;HEK293 MPD ctr-1=-260.0%*
CCOC(=O)C1CCN(C(=O)c2cccc(S(=O)(=O)Nc3ccc(C)cc3C)c2)CC1	-5.27*	i	i	i	i	i	i	12.5%*	i	36.5%*	x
CCOc1cc(CNCc2ccccc2)ccc1OCc1ccc(Cl)cc1	i	i	i	i	i	x	x	x	x	x	x
C=CCc1ccccc1OCCCCN1CCCC1	i	i	i	i	i	x	x	x	x	x	x
CNC(=O)c1ccc(Nc2nnc(C)c3ccccc23)cc1	-5.52*	i	i	i	i	-99.0%*	i	i	i	i	i
CC(C)(C)C(=O)OCc1nc(-c2ccc(F)cc2)cs1	i	i	i	i	i	x	x	x	x	x	x
Cc1c(CCOC(=O)c2ccccc2)sc[n+]1Cc1ccccc1	-9.46*	i	i	i	i	x	x	x	x	61.3%*	i	TRPC4 sel inh 2=i;TRPC4 spec=i;HEK293 MPD ctr 2-1=42.5%*;HEK293 MPD ctr-1=i
CCOc1ccc(-n2c(-c3ccc(Cl)cc3)c[n+]3c2SCC3)cc1	-7.35*	i	i	-6*	i	-71.0%*	80.0%*	i	35.5%*	42.5%*	i
Cc1ccc2ccccc2[n+]1CCCS(=O)(=O)[O-]	i	i	i	i	i	x	x	x	x	x	x
CCCCN1CCc2c1nc1ccc(Br)cc1c2N	-6.35*	i	i	i	i	-132.0%*	98.0%*	-37.0%*	93.0%*	88.5%*	i
CCn1c(C)nc2cc(C(=O)NNC(=O)CCC3CCCCC3)ccc21	i	i	i	i	i	x	x	x	x	x	x
CCOC(=O)c1c(-c2ccccc2)nnn1-c1nc(OCC)nc(N2CCCCC2)n1	i	i	15.8*	i	i	354.5%*	i	91.0%*	i	i	176.5%*
COc1ccccc1OCc1ccc(C(=O)N2CCOCC2)o1	i	i	i	i	i	x	x	x	x	x	x
CC(C)CC[n+]1ccccc1/C=C/c1ccc(N(C)C)cc1	-5.8*	66*	i	i	i	719.0%*	113.0%*	115.0%*	i	68.0%*	x
Cc1ccc(OCCCCCCN2CCNCC2)cc1	-6.73*	i	i	i	i	x	x	x	x	i	i	TRPC4 sel inh 2=47.5%*;TRPC4 spec=0.1%*;HEK293 MPD ctr 2-1=i;HEK293 MPD ctr-1=7.4%*
CCOC(=O)c1cnc2ccccc2c1NCCO	-5.64*	i	i	i	i	-108.0%*	i	-14.5%*	40.0%*	49.0%*	i
O=C(NCCc1ccc(F)cc1)c1ccncc1	i	i	i	i	i	x	x	x	x	x	x
CC(C)CC(=O)Nc1ccnn1C1CCN(C(=O)c2ccc(Cl)cc2F)CC1	i	i	i	i	i	x	x	x	x	x	x
Cc1ccc2c(c1)NC(=O)C(CC(=O)NCCCN1CCCCC1C)O2 (stereo not given)	i	i	i	i	i	x	x	x	x	x	x
COc1ccccc1N(CC(=O)NC1CCCCC1)S(=O)(=O)c1ccccc1	-5.1*	i	i	i	i	474.5%*	i	208.5%*	37.5%*	i	x
Cc1cc(OCC(=O)NCc2ccccn2)c2c(C)cc(=O)oc2c1	i	i	i	i	i	x	x	x	x	x	x
Cn1cnc([N+](=O)[O-])c1SCCO	i	i	i	i	i	x	x	x	x	x	x
